Assay results published in publication PMC8463264 (Acta Pharmaceutica Sinica. B, 2020).
Where no end group is shown, it is not given here.

Key:
[1] = cited from earlier work
[2] = tested on: immune cell infiltration into BAL of BALB/c mice; experiment: Mouse model of allergic airway hypereosinophilia; assay type: in vivo; settings: for effect on influx of macrophages into BAL: OVA-challenged mice
CXCR4-tropic HIV-1 = experiment: X4-HIV-1 inhibition assay in TZM-bl reporter cells; assay type: cell-based; settings: for fold increase of antiviral (anti-HIV-1) activity over WSC02: ratio of IC50 values vs WSC02
[3] = tested on: CXCL12-induced intracellular Ca^2+ mobilization in BCR-ABL expressing murine pro/pre B cells; experiment: CXCL12-induced Ca2+ mobilization assay; assay type: cell-based, mouse
[4] = tested on: MC903-induced skin inflammation of ears of BALB/c mice; experiment: Mouse model of atopic dermatitis; assay type: in vivo
CXCR4 = CXCR4 (Homo sapiens, UniProt P61073); experiment: CXCR4 12G5 antibody competition assay on SupT1 cells; assay type: binding
mice = experiment: Observation of visible or behavioral adverse effects in mice; assay type: in vivo, mouse; settings: administered topically onto the ears or intranasally into lungs of mice
zebrafish embryos = experiment: Toxicity in zebrafish embryos; assay type: in vivo
Method in brief: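 Wild-type embryos dechorionated at 24 hpf with 1 mg/mL pronase in E3, then exposed 24 h in E3 containing peptide. Two independent assays per concentration, each on 10 × 3 embryos. Controls: PBS solvent diluted in E3 matching the highest-dose amount, and pleurocidin peptide NRC-03. Scored at 48 hpf by stereomicroscope: lysis/necrosis, delay/malformations, heart edema/reduced or absent circulation.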

[5] = tested on: SupT1 migration towards a CXCL12 gradient; experiment: Transwell cell migration assay; assay type: cell-based
Method in brief: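 SupT1 cells (0.75 × 10^5) in RPMI with 0.1% BSA go into the upper chamber of a 5 μm polycarbonate transwell, with or without compound, and settle ~15 min. The lower chamber holds buffer with or without 100 ng/mL CXCL12 plus compound. After 4 h of migration at 37 °C (5% CO2), lower-chamber cells are counted by CellTiter-Glo and normalized to CXCL12-only. Mean ± SEM, n = 3; fold values compare IC50s.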

[6] = 12.6 μmol/kg intranasal, 2 h before each OVA challenge, BAL on day 8, mean ± SEM
[7] = 315 nmol/ear topically daily, day 11, mean ± SEM
[8] = 20 nmol/ear topically daily, day 11, mean ± SEM
[9] = 16 μmol/kg intranasal, 2 h before each OVA challenge, BAL on day 8, mean ± SEM
[10] = 2.5 nmol/ear every two days, day 11 (disease inducer)

CXCR4, sequence (P61073 whole entry): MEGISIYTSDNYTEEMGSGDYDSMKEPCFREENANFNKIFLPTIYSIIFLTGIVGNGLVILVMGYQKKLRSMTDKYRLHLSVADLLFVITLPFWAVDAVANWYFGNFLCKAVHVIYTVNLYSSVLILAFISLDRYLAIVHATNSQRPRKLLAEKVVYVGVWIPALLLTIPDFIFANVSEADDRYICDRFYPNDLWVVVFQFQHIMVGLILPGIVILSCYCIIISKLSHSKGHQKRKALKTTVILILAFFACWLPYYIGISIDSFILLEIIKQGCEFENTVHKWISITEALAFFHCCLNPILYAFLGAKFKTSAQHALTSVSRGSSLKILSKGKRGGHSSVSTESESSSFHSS

c1cc(CN2CCCNCCNCCCNCC2)ccc1CN1CCCNCCNCCCNCC1 [AMD3100, Plerixafor]
stability towards plasma proteases [1]: resistant to plasma proteases
inhibition of recruitment of B cells into BAL [2, 6]: 47 ± 17%
inhibition of recruitment of T cells into BAL [2, 6]: 47 ± 15%
inhibition of recruitment of eosinophils into BAL [2, 6]: 56 ± 13%
inhibition of recruitment of neutrophils into BAL [2, 6]: 57 ± 14%
inhibition of recruitment of total cells into BAL [2, 6]: 41 ± 13%
IC50 (CXCR4-tropic HIV-1; Human immunodeficiency virus 1, TZM-bl, read-out: IC50±SEM X4-HIV-1): 0.012 ± 0.002 µM
effect on CXCL12-induced Ca2+ mobilization ([3]; 1 μmol/L compound): reduced Ca^2+ mobilization
effect on CXCL12-induced Ca2+ mobilization ([3]; 10 μmol/L compound): completely abrogated
inhibition of MC903 induced ear thickness [4, 7]: 25 ± 7%
inhibition of disease score [4, 7]: 18 ± 6%

C[C@@H]1C[C@H]2[C@@H]3CCC4=CC(=O)C=C[C@]4(C)[C@@]3(F)[C@@H](O)C[C@]2(C)[C@@]1(O)C(=O)CO [dexamethasone]
inhibition of MC903-induced ear thickening [4, 8]: 96 ± 2%
inhibition of disease score [4, 8]: 97 ± 2%

H-LVRYTKKVPQVSTPTL [EPI-X4]
IC50 (CXCR4): 3.24 ± 0.62 µM
visible or behavioral adverse effects (mice): did not observe visible or behavioral adverse effects
inhibition of recruitment of B cells into BAL [2, 9]: 54 ± 9%
inhibition of recruitment of T cells into BAL [2, 9]: 61 ± 8%
inhibition of recruitment of eosinophils into BAL [2, 9]: 76 ± 7%
inhibition of recruitment of neutrophils into BAL [2, 9]: 63 ± 7%
effect on influx of macrophages into BAL ([2]; 16 μmol/kg intranasal): not macrophages
effect on CXCL12-induced Ca2+ mobilization ([3]; at the tested concentrations): almost inactive

C=C1/C(=C\C=C2/CCC[C@]3(C)[C@@H]([C@H](C)/C=C/[C@@H](O)C4CC4)CC[C@@H]23)C[C@@H](O)C[C@@H]1O [MC903, calcipotriol hydrate]
disease score (0-12, Table 3) [4, 10]: 9.4 ± 0.1
increase of the ear thickness as compared to control [4, 10]: 3.1 ± 0.1 fold

GRRKRKWLRRIGKGVKIIGGAALDHL-NH2 [NRC-03]
toxicity in zebrafish embryos (positive control) (zebrafish embryos; 6 μmol/L, exposure 24 h): acutely toxic

H-ILRWSKKVPCVS [JM#1]
fold increase of antiviral (anti-HIV-1) activity over WSC02 (CXCR4-tropic HIV-1): 9 fold

H-IVRWSKKVPCVS [WSC02]
visible or behavioral adverse effects (mice): did not observe visible or behavioral adverse effects

CC[C@H](C)[C@H](N)C(=O)N[C@@H](CC(C)C)C(=O)N[C@@H](CCCNC(=N)N)C(=O)N[C@@H](Cc1c[nH]c2ccccc12)C(=O)N[C@@H](CO)C(=O)N[C@@H](CCCNC(=N)N)C(=O)N[C@@H](CCCCN)C(=O)N[C@@H](CC(C)C)C(=O)N1CCC[C@H]1C(=O)N[C@@H](CS)C(=O)N[C@H](C(=O)N[C@@H](CO)C(=O)O)C(C)C [JM#21]
IC50 (CXCR4): 0.22 ± 0.02 µM
fold more active than AMD3100 in 12G5 competition (CXCR4; vs AMD3100): about 3 fold
fold more active than WSC02 in 12G5 competition (CXCR4; vs WSC02): ~2 fold
visible or behavioral adverse effects (mice): did not observe visible or behavioral adverse effects
inhibition of recruitment of B cells into BAL [2, 9]: 71 ± 5%
inhibition of recruitment of T cells into BAL [2, 9]: 73 ± 13%
inhibition of recruitment of eosinophils into BAL [2, 9]: 80 ± 1%
inhibition of recruitment of neutrophils into BAL [2, 9]: 42 ± 15%
effect on influx of macrophages into BAL ([2]; 16 μmol/kg intranasal): not macrophages
fold more efficient than WSC02 in blocking migration ([5]; vs WSC02): 33 fold
fold more efficient than EPI-X4 in blocking migration ([5]; vs wild type peptide EPI-X4): more than 1400 fold
inhibition of MC903-induced ear thickening ([4]; 400 nmol/ear topically daily, day 11, mean ± SEM): 88 ± 4%
toxicity in zebrafish embryos (acute, developmental, cardiotoxicity) (zebrafish embryos; exposure 24 h from 24 hpf, 3, 30 and 300 μmol/L, 60 embryos per group): not toxic

H-IVRWSKKFPCVS [JM#7]
fold increase of antiviral (anti-HIV-1) activity over WSC02 (CXCR4-tropic HIV-1): about 2 fold
